Among the data in ChEMBL document CHEMBL1123529, “Analogues of substance P. Peptides containing D-amino acid residues in various positions of substance P and displaying agonist or receptor selective antagonist effects” (1986) are SP and Activity values, retold here.

Assay [1] addresses Substance-P receptor (Cavia porcellus) (UniProt P30547). Description: Evaluated in vitro for percent agonist activity in guinea pig ileum (substance P receptor). The class given is functional, tissue-based.
A short description of assay [2]: In vitro antagonistic activity against Substance P on guinea pig ileum at concentration of 10 uM. The class given is functional, Cavia porcellus. The essentials:
(§1)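 Dose-response curves used a 3-min cycle with 1-min contact and washout, with SP or SP(6-11)-hexapeptide as agonist. Dose ratio is the agonist EC50 with antagonist divided by the EC50 alone. At least two preparations per compound; ratios under 2 were considered insignificant.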

Assay [3] is described as follows: In vitro antagonistic activity against Substance P(6-11) in guinea pig ileum at concentration of 10 uM. The class given is functional, Cavia porcellus. The essentials:
as §1

The target in assay [4] is Substance-P receptor (Cavia porcellus) (UniProt P30547). Description: Antagonistic activity against Substance P(6-11) receptor in guinea pig ileum at concentration of 5 uM. The class given is functional, tissue-based. The essentials: (§2)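 Distal ileum from Dunkin-Hartley guinea pigs (300-350 g, both sexes) in a Krebs organ bath at 37 °C, gassed with 95% O2/5% CO2. Agonist (SP or SP(6-11)) dose-response curves run on a 3-min cycle with 1-min contact, with and without antagonist. Dose ratio = agonist EC50 with antagonist / EC50 alone. At least two preparations per compound; ratios below 2 taken as insignificant.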

Assay [5] shares this target. Description: Antagonistic activity against Substance P receptor in guinea pig ileum at concentration of 5 uM. The class given is functional, tissue-based. The essentials: as §2

Values joined by “and” are separate entries in the source; they are usually repeats but may differ in a detail not shown here. Equal values may be shown once. A value given as a limit tells only on which side of the number the result lay.

Chain of Substance-P receptor (Cavia porcellus) (P30547 whole entry): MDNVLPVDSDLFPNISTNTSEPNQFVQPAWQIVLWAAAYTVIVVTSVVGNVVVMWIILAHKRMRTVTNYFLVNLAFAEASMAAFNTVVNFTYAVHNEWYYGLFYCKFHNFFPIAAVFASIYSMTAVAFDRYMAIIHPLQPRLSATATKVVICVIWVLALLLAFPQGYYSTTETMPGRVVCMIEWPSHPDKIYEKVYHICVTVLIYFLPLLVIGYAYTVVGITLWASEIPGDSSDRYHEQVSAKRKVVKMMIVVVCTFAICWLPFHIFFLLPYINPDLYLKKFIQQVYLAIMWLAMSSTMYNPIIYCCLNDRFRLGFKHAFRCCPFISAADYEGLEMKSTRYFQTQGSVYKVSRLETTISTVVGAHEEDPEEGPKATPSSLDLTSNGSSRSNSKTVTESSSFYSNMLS

Regarding `COC(=O)[C@@H](CCSC)NC(=O)C(Cc1ccccc1)NC(=O)C(Cc1ccccc1)NC(=O)C(Cc1ccccc1)NC(=O)C(Cc1ccccc1)NC(=O)[C@H](CCC(N)=O)NC(=O)[C@H](CCC(N)=O)NC(=O)[C@@H]1CCCN1C(=O)[C@H](CCCCNC(=O)OCc1ccccc1)NC(=O)[C@@H]1CCCN1C(=O)[C@H](CCCN=C(N)N)NC(=O)OCc1ccccc1` (stereo in doubt), the SP in assay [1] is < 0.0001%. Besides, the Activity in assay [2] and in assay [3] was <2 dose ratio each time.

In the case of `CSCC[C@H](NC(=O)[C@H](CC(C)C)NC(=O)CNC(=O)[C@H](Cc1ccccc1)NC(=O)[C@H](Cc1ccccc1)NC(=O)[C@H](CCC(N)=O)NC(=O)[C@H](CCC(N)=O)NC(=O)C1CCCN1C(=O)[C@H](CCCCN)NC(=O)C1CCCN1C(=O)[C@@H](N)CCCN=C(N)N)C(N)=O` (stereo in doubt), in assay [1], the SP was 15%.

As for `CSCC[C@H](NC(=O)[C@H](CC(C)C)NC(=O)CNC(=O)[C@H](Cc1ccccc1)NC(=O)[C@H](Cc1ccccc1)NC(=O)[C@H](NC(=O)[C@H](NC(=O)[C@@H]1CCCN1C(=O)[C@H](CCCCNC(=O)OCc1ccccc1)NC(=O)[C@@H]1CCCN1C(=O)[C@H](CCCN=C(N)N)NC(=O)OCc1ccccc1)C(C)C)C(C)C)C(=O)O`, the Activity in assay [2] and in assay [3] was <2 dose ratio in each case.

For `COC(=O)[C@H](CCSC)NC(=O)[C@H](CC(C)C)NC(=O)CNC(=O)[C@H](Cc1ccccc1)NC(=O)[C@H](Cc1ccccc1)NC(=O)[C@H](CCC(N)=O)NC(=O)[C@H](CCC(N)=O)NC(=O)C1CCCN1C(=O)[C@H](CCCCNC(=O)OCc1ccccc1)NC(=O)C1CCCN1C(=O)[C@H](CCCN=C(N)N)NC(=O)OCc1ccccc1` (stereo in doubt), the SP in assay [1] was 7%.

`CSCC[C@H](NC(=O)[C@H](CC(C)C)NC(=O)CNC(=O)[C@H](Cc1ccccc1)NC(=O)[C@H](Cc1ccccc1)NC(=O)[C@H](CCC(N)=O)NC(=O)[C@H](CCC(N)=O)NC(=O)C1CCCN1C(=O)[C@H](CCCCNC(=O)OCc1ccccc1)NC(=O)C1CCCN1C(=O)[C@H](CCCN=C(N)N)NC(=O)OCc1ccccc1)C(=O)O` (stereo in doubt): the SP in assay [1] turned out to be 63%.

As to `CSCC[C@@H](NC(=O)[C@H](CC(C)C)NC(=O)[C@@H](Cc1c[nH]c2ccccc12)NC(=O)[C@@H](Cc1c[nH]c2ccccc12)NC(=O)[C@@H](Cc1c[nH]c2ccccc12)NC(=O)[C@H](CCC(N)=O)NC(=O)[C@H](CCC(N)=O)NC(=O)[C@@H]1CCCN1C(=O)[C@H](CCCCNC(=O)OCc1ccccc1)NC(=O)[C@@H]1CCCN1C(=O)[C@H](CCCN=C(N)N)NC(=O)OCc1ccccc1)C(=O)O`, the Activity in assay [2] is <2 dose ratio.

`COC(=O)[C@H](CCSC)NC(=O)[C@H](Cc1c[nH]c2ccccc12)NC(=O)[C@@H](Cc1c[nH]c2ccccc12)NC(=O)[C@H](Cc1ccccc1)NC(=O)[C@H](Cc1ccccc1)NC(=O)[C@H](CCC(N)=O)NC(=O)[C@H](CCC(N)=O)NC(=O)[C@@H]1CCCN1C(=O)[C@H](CCCCNC(=O)OCc1ccccc1)NC(=O)[C@@H]1CCCN1C(=O)[C@H](CCCN=C(N)N)NC(=O)OCc1ccccc1`: the Activity in assay [4] and in assay [5] was < 2 dose ratio throughout. The SP in assay [1] worked out at 0%.

`COC(=O)[C@@H](CCSC)NC(=O)[C@H](CC(C)C)NC(=O)CNC(=O)[C@H](NC(=O)[C@H](NC(=O)[C@H](CCC(N)=O)NC(=O)[C@H](CCC(N)=O)NC(=O)[C@@H]1CCCN1C(=O)[C@H](CCCCNC(=O)OCc1ccccc1)NC(=O)[C@@H]1CCCN1C(=O)[C@H](CCCN=C(N)N)NC(=O)OCc1ccccc1)C(C)C)C(C)C`: the Activity in assay [2] and in assay [3] was <2 dose ratio throughout.

Take `COC(=O)[C@H](CCSC)NC(=O)[C@H](CC(C)C)NC(=O)CNC(=O)[C@H](Cc1ccccc1)NC(=O)[C@H](Cc1ccccc1)NC(=O)[C@@H](Cc1ccccc1)NC(=O)[C@@H](Cc1ccccc1)NC(=O)[C@@H]1CCCN1C(=O)[C@H](CCCCN)NC(=O)[C@@H]1CCCN1C(=O)[C@@H](N)CCCN=C(N)N`: the Activity in assay [2] and in assay [3] was <2 dose ratio each time.

As for `COC(=O)[C@H](CCSC)NC(=O)[C@H](CC(C)C)NC(=O)CNC(=O)[C@H](Cc1ccccc1)NC(=O)[C@H](Cc1ccccc1)NC(=O)[C@@H](Cc1ccccc1)NC(=O)[C@@H](Cc1ccccc1)NC(=O)[C@@H]1CCCN1C(=O)[C@H](CCCCNC(=O)OCc1ccccc1)NC(=O)[C@@H]1CCCN1C(=O)[C@H](CCCN=C(N)N)NC(=O)OCc1ccccc1`, the Activity in assay [2] and in assay [3] was <2 dose ratio in each case.

`COC(=O)[C@@H](CCSC)NC(=O)[C@H](CC(C)C)NC(=O)CNC(=O)[C@H](Cc1ccccc1)NC(=O)[C@H](Cc1ccccc1)NC(=O)[C@@H](NC(=O)[C@H](NC(=O)[C@@H]1CCCN1C(=O)[C@H](CCCCN)NC(=O)[C@@H]1CCCN1C(=O)[C@@H](N)CCCN=C(N)N)C(C)C)C(C)C`: in assay [1], the SP was 0.005%.

Turning to `COC(=O)[C@@H](CCSC)NC(=O)[C@H](CC(C)C)NC(=O)[C@@H](Cc1c[nH]c2ccccc12)NC(=O)[C@@H](Cc1c[nH]c2ccccc12)NC(=O)[C@@H](Cc1c[nH]c2ccccc12)NC(=O)[C@H](CCC(N)=O)NC(=O)[C@H](CCC(N)=O)NC(=O)[C@@H]1CCCN1C(=O)[C@H](CCCCNC(=O)OCc1ccccc1)NC(=O)[C@@H]1CCCN1C(=O)[C@@H](N)CCCN=C(N)N`, the Activity amounted to 10 dose ratio in assay [2] and 5.6 dose ratio in assay [3].

`CSCC[C@@H](NC(=O)[C@H](CC(C)C)NC(=O)CNC(=O)[C@H](Cc1ccccc1)NC(=O)[C@H](Cc1ccccc1)NC(=O)[C@@H](NC(=O)[C@H](NC(=O)[C@@H]1CCCN1C(=O)[C@H](CCCCNC(=O)OCc1ccccc1)NC(=O)[C@@H]1CCCN1C(=O)[C@H](CCCN=C(N)N)NC(=O)OCc1ccccc1)C(C)C)C(C)C)C(=O)O`: the SP in assay [1] was < 0.0001%.

With `COC(=O)[C@@H](CCSC)NC(=O)[C@H](CC(C)C)NC(=O)[C@@H](Cc1c[nH]c2ccccc12)NC(=O)[C@@H](Cc1c[nH]c2ccccc12)NC(=O)[C@@H](Cc1c[nH]c2ccccc12)NC(=O)[C@H](CCC(N)=O)NC(=O)[C@H](CCC(N)=O)NC(=O)[C@@H]1CCCN1C(=O)[C@H](CCCCN)NC(=O)[C@@H]1CCCN1C(=O)[C@@H](N)CCCN=C(N)N`, the Activity in assay [2] was 3.9 dose ratio and 7.2 dose ratio; in assay [3], 9.9 dose ratio.

In turn, `COC(=O)[C@@H](CCSC)NC(=O)[C@H](CC(C)C)NC(=O)CNC(=O)[C@H](Cc1ccccc1)NC(=O)[C@H](Cc1ccccc1)NC(=O)[C@H](Cc1ccccc1)NC(=O)[C@@H](Cc1ccccc1)NC(=O)[C@@H]1CCCN1C(=O)[C@H](CCCCN)NC(=O)[C@@H]1CCCN1C(=O)[C@@H](N)CCCN=C(N)N` returned an SP in assay [1] of 0%.

Regarding `COC(=O)[C@@H](CCSC)NC(=O)[C@H](CC(C)C)NC(=O)[C@@H](Cc1c[nH]c2ccccc12)NC(=O)[C@@H](Cc1c[nH]c2ccccc12)NC(=O)[C@@H](Cc1c[nH]c2ccccc12)NC(=O)[C@H](CCC(N)=O)NC(=O)[C@H](CCC(N)=O)NC(=O)[C@@H]1CCCN1C(=O)[C@H](CCCCNC(=O)OCc1ccccc1)NC(=O)[C@@H]1CCCN1C(=O)[C@H](CCCN=C(N)N)NC(=O)OCc1ccccc1`, the Activity in assay [2] and in assay [3] was <2 dose ratio each time.

Take `COC(=O)[C@@H](CCSC)NC(=O)[C@H](CC(C)C)NC(=O)CNC(=O)[C@H](Cc1ccccc1)NC(=O)[C@H](Cc1ccccc1)NC(=O)[C@H](Cc1ccccc1)NC(=O)[C@@H](Cc1ccccc1)NC(=O)[C@@H]1CCCN1C(=O)[C@H](CCCCNC(=O)OCc1ccccc1)NC(=O)[C@@H]1CCCN1C(=O)[C@H](CCCN=C(N)N)NC(=O)OCc1ccccc1`: in assay [1], the SP was < 0.0001%.

`COC(=O)[C@@H](CCSC)NC(=O)[C@H](CC(C)C)NC(=O)CNC(=O)[C@@H](NC(=O)[C@H](NC(=O)[C@H](CCC(N)=O)NC(=O)[C@H](CCC(N)=O)NC(=O)[C@@H]1CCCN1C(=O)[C@H](CCCCNC(=O)OCc1ccccc1)NC(=O)[C@@H]1CCCN1C(=O)[C@H](CCCN=C(N)N)NC(=O)OCc1ccccc1)C(C)C)C(C)C`: in assay [1], the SP is < 0.0001%.

As to `COC(=O)[C@H](CCSC)NC(=O)[C@H](CC(C)C)NC(=O)CNC(=O)[C@H](Cc1ccccc1)NC(=O)[C@H](Cc1ccccc1)NC(=O)[C@H](NC(=O)[C@H](NC(=O)[C@@H]1CCCN1C(=O)[C@H](CCCCNC(=O)OCc1ccccc1)NC(=O)[C@@H]1CCCN1C(=O)[C@H](CCCN=C(N)N)NC(=O)OCc1ccccc1)C(C)C)C(C)C`, the Activity in assay [2] and in assay [3] was <2 dose ratio throughout.

On to `COC(=O)[C@@H](CCSC)NC(=O)[C@H](CC(C)C)NC(=O)CNC(=O)[C@H]1CCCN1C(=O)[C@H]1CCCN1C(=O)[C@H](CCC(N)=O)NC(=O)[C@H](CCC(N)=O)NC(=O)[C@@H]1CCCN1C(=O)[C@H](CCCCNC(=O)OCc1ccccc1)NC(=O)[C@@H]1CCCN1C(=O)[C@H](CCCN=C(N)N)NC(=O)OCc1ccccc1`, for which the SP in assay [1] was < 0.0001%. Moreover, the Activity in assay [2] and in assay [3] was <2 dose ratio in each case.

On to `CSCC[C@@H](NC(=O)[C@H](CC(C)C)NC(=O)CNC(=O)[C@H](Cc1ccccc1)NC(=O)[C@H](Cc1ccccc1)NC(=O)[C@@H](NC(=O)[C@H](NC(=O)[C@@H]1CCCN1C(=O)[C@H](CCCCN)NC(=O)[C@@H]1CCCN1C(=O)[C@@H](N)CCCN=C(N)N)C(C)C)C(C)C)C(=O)O`, for which the SP in assay [1] worked out at 6.4%.

On to `COC(=O)[C@@H](CCSC)NC(=O)[C@H](CC(C)C)NC(=O)CNC(=O)[C@H](Cc1ccccc1)NC(=O)[C@H](Cc1ccccc1)NC(=O)[C@@H]1CCCN1C(=O)[C@H]1CCCN1C(=O)[C@@H]1CCCN1C(=O)[C@H](CCCCN)NC(=O)[C@@H]1CCCN1C(=O)[C@@H](N)CCCN=C(N)N`, for which the SP in assay [1] worked out at 0.066%.
